From ChEMBL document CHEMBL1125826, “Synthesis and biological activity of 5-amino- and 5-hydroxyquinolones, and the overwhelming influence of the remote N1-substituent in determining the structure-activity relationship” (1991)
Converted amounts (≈) assume the structure as drawn.

What was measured:
Type in all cases: functional
Streptococcus pyogenes [1] = assay: The in vivo potency was determined in female charles river CD-1 mice infected with Streptococcus pyogenes after peroral administration; conditions: Streptococcus pyogenes, po; read-out: PD50
Outline: (§1)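 Acute lethal systemic infection in female CD-1 mice, 16 mice per route; single dose given orally by gavage at the time of challenge; median protective dose (PD50, mg/kg) determined.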

[2] = molecular target: DNA gyrase (Escherichia coli) (UniProt P0AES6+P0AES4); assay: Minimum inhibitory concentration against Escherichia coli DNA-gyrase in supercoiling assay
Bacteria [3] = assay: MIC ratio measured as the mean MICs of gram-negative bacteria
Outline: (§2)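 Geometric mean of the microtitration MICs (µg/mL) over the Gram-negative organisms, and separately over the Gram-positive organisms, of the 10-strain panel; individual MICs averaged from multiple experiments.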

Staphylococcus aureus [4] = assay: Antibacterial activity was determined against gram positive organism, Staphylococcus aureus UC76; conditions: Staphylococcus aureus; read-out: MIC
Outline: (§3)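 MIC (µg/mL) by standard microtitration against a panel of 10 Gram-positive and Gram-negative organisms; values averaged from multiple experiments.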

Streptococcus pneumoniae [5] = assay: The in vivo potency was determined in female charles river CD-1 mice infected with Streptococcus pneumoniae after peroral administration; conditions: Streptococcus pneumoniae, po; read-out: PD50; outline: as §1
Escherichia coli [6] = assay: Antibacterial activity was determined against gram negative organism, Escherichia coli vogel; conditions: Escherichia coli; read-out: MIC; outline: as §3
Escherichia coli [7] = assay: The in vivo potency was determined in female charles river CD-1 mice infected with Escherichia coli after sc administration; conditions: Escherichia coli, sc; read-out: PD50
Outline: (§4)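 Acute lethal systemic infection in female CD-1 mice, 16 mice per route; single subcutaneous dose given at the time of challenge; median protective dose (PD50, mg/kg) determined.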

Streptococcus pneumoniae [8] = assay: The in vivo potency was determined in female charles river CD-1 mice infected with Streptococcus pneumoniae after sc administration; conditions: Streptococcus pneumoniae, sc; read-out: PD50; outline: as §4
Klebsiella pneumoniae = assay: Antibacterial activity was determined against gram negative organism, Klebsiella pneumoniae MGH-2; conditions: Klebsiella pneumoniae; read-out: MIC; outline: as §3
Streptococcus pneumoniae [9] = assay: Antibacterial activity was determined against gram positive organism, Streptococcus pneumoniae SV-1; conditions: Streptococcus pneumoniae; read-out: MIC; outline: as §3
Enterobacter cloacae = assay: Antibacterial activity was determined against gram negative organism, Enterobacter cloacae MA2646; conditions: Enterobacter cloacae; read-out: MIC
Bacteria [10] = assay: Antibacterial activity was determined against gram negative organism, Providencia rettgeri. M1771; conditions: Bacteria; read-out: MIC; outline: as §3
Streptococcus pyogenes [11] = assay: Antibacterial activity was determined against gram positive organism, Streptococcus pyogenes C203; conditions: Streptococcus pyogenes; read-out: MIC; outline: as §3
Enterococcus faecalis = assay: Antibacterial activity was determined against gram positive organism, Streptococcus faecalis MGH-2; conditions: Enterococcus faecalis; read-out: MIC; outline: as §3
Streptococcus pyogenes [12] = assay: The in vivo potency was determined in female charles river CD-1 mice infected with Streptococcus pyogenes after sc administration; conditions: Streptococcus pyogenes, sc; read-out: PD50; outline: as §4
Staphylococcus aureus [13] = assay: Antibacterial activity was determined against gram positive organism, Staphylococcus aureus H228; conditions: Staphylococcus aureus; read-out: MIC; outline: as §3
Pseudomonas aeruginosa = assay: Antibacterial activity was determined against gram negative organism, Pseudomonas aeruginosa UI-18; conditions: Pseudomonas aeruginosa; read-out: MIC; outline: as §3
Bacteria [14] = assay: MIC ratio measured as the mean MICs of gram-positive bacteria; outline: as §2
Escherichia coli [15] = assay: The in vivo potency was determined in female charles river CD-1 mice infected with Escherichia coli after peroral administration; conditions: Escherichia coli, po; read-out: PD50; outline: as §1

| SMILES | ED50 (Streptococcus pyogenes [1]) | MIC [2] | Geometric mean MIC over Gram-negative bacteria (µg/mL) (Bacteria [3]) | MIC (Staphylococcus aureus [4]) | ED50 (Streptococcus pneumoniae [5]) | MIC (Escherichia coli [6]) | ED50 (Escherichia coli [7]) | ED50 (Streptococcus pneumoniae [8]) | MIC (Klebsiella pneumoniae) | MIC (Streptococcus pneumoniae [9]) | MIC (Enterobacter cloacae) | MIC (Bacteria [10]) | MIC (Streptococcus pyogenes [11]) | MIC (Enterococcus faecalis) | ED50 (Streptococcus pyogenes [12]) | MIC (Staphylococcus aureus [13]) | MIC (Pseudomonas aeruginosa) | Geometric mean MIC over Gram-positive bacteria (µg/mL) (Bacteria [14]) | ED50 (Escherichia coli [15]) |
| --- | --- | --- | --- | --- | --- | --- | --- | --- | --- | --- | --- | --- | --- | --- | --- | --- | --- | --- | --- |
| CC1CN(c2c(F)c(N)c3c(=O)c(C(=O)O)cn(C4CC4)c3c2F)CCN1 (centres undefined) | 20 mg/kg | 1 µg/mL (≈ 2.64 µM) | 0.038 | 0.025 µg/mL (≈ 0.0661 µM) | 20 mg/kg | 0.013 µg/mL (≈ 0.0344 µM) | 0.2 mg/kg | 15 mg/kg | 0.025 µg/mL (≈ 0.0661 µM) | 0.05 µg/mL (≈ 0.132 µM) | 0.013 µg/mL (≈ 0.0344 µM) | 0.05 µg/mL (≈ 0.132 µM) | 0.2 µg/mL (≈ 0.529 µM) | 0.1 µg/mL (≈ 0.264 µM) | 18 mg/kg | 0.05 µg/mL (≈ 0.132 µM) | 0.4 µg/mL (≈ 1.06 µM) | 0.066 | 0.5 mg/kg |
| CCNCC1CCN(c2c(F)c(N)c3c(=O)c(C(=O)O)cn(C4CC4)c3c2F)C1 (centres undefined) | 16 mg/kg | 0.5 µg/mL (≈ 1.23 µM) | 0.075 | 0.003 µg/mL (≈ 0.00738 µM) | 5 mg/kg | 0.05 µg/mL (≈ 0.123 µM) | 2 mg/kg | 3 mg/kg | 0.05 µg/mL (≈ 0.123 µM) | 0.003 µg/mL (≈ 0.00738 µM) | 0.05 µg/mL (≈ 0.123 µM) | 0.1 µg/mL (≈ 0.246 µM) | 0.013 µg/mL (≈ 0.032 µM) | 0.025 µg/mL (≈ 0.0615 µM) | 5 mg/kg | 0.013 µg/mL (≈ 0.032 µM) | 0.2 µg/mL (≈ 0.492 µM) | 0.0082 | 16 mg/kg |
| Nc1c(F)c(N2CCNCC2)c(F)c2c1c(=O)c(C(=O)O)cn2C1CC1 | 31 mg/kg | 0.5 µg/mL (≈ 1.37 µM) | 0.022 | 0.013 µg/mL (≈ 0.0357 µM) | 68 mg/kg | 0.013 µg/mL (≈ 0.0357 µM) | 0.2 mg/kg | 27 mg/kg | 0.025 µg/mL (≈ 0.0686 µM) | 0.05 µg/mL (≈ 0.137 µM) | 0.013 µg/mL (≈ 0.0357 µM) | 0.05 µg/mL (≈ 0.137 µM) | 0.1 µg/mL (≈ 0.274 µM) | 0.05 µg/mL (≈ 0.137 µM) | 23 mg/kg | 0.05 µg/mL (≈ 0.137 µM) | 0.025 µg/mL (≈ 0.0686 µM) | 0.044 | 0.8 mg/kg |
| CC1CN(c2cc3c(cc2F)c(=O)c(C(=O)O)cn3C2CC2)CCN1 (centres undefined) | 39 mg/kg | 0.5 µg/mL (≈ 1.45 µM) | 0.066 | 0.1 µg/mL (≈ 0.29 µM) | – | 0.025 µg/mL (≈ 0.0724 µM) | 0.4 mg/kg | – | 0.05 µg/mL (≈ 0.145 µM) | 0.2 µg/mL (≈ 0.579 µM) | 0.025 µg/mL (≈ 0.0724 µM) | 0.1 µg/mL (≈ 0.29 µM) | 0.2 µg/mL (≈ 0.579 µM) | 0.4 µg/mL (≈ 1.16 µM) | 12 mg/kg | 0.4 µg/mL (≈ 1.16 µM) | 0.4 µg/mL (≈ 1.16 µM) | 0.23 | 1 mg/kg |
| CC1CN(c2cc3c(c(N)c2F)c(=O)c(C(=O)O)cn3C2CC2)CCN1 (centres undefined) | 66 mg/kg | 0.5 µg/mL (≈ 1.39 µM) | 0.058 | 0.05 µg/mL (≈ 0.139 µM) | – | 0.013 µg/mL (≈ 0.0361 µM) | 0.4 mg/kg | – | 0.025 µg/mL (≈ 0.0694 µM) | 0.1 µg/mL (≈ 0.277 µM) | 0.025 µg/mL (≈ 0.0694 µM) | 0.1 µg/mL (≈ 0.277 µM) | 0.2 µg/mL (≈ 0.555 µM) | 0.2 µg/mL (≈ 0.555 µM) | 21 mg/kg | 0.2 µg/mL (≈ 0.555 µM) | 0.4 µg/mL (≈ 1.11 µM) | 0.13 | 2 mg/kg |
| CC1CN(c2c(F)c(N)c3c(=O)c(C(=O)O)cn(C4CC4)c3c2Cl)CCN1 (centres undefined) | 6 mg/kg | 3.8 µg/mL (≈ 9.62 µM) | 0.11 | 0.025 µg/mL (≈ 0.0633 µM) | 12 mg/kg | 0.025 µg/mL (≈ 0.0633 µM) | 0.3 mg/kg | 9 mg/kg | 0.1 µg/mL (≈ 0.253 µM) | 0.05 µg/mL (≈ 0.127 µM) | 0.05 µg/mL (≈ 0.127 µM) | 0.2 µg/mL (≈ 0.507 µM) | 0.1 µg/mL (≈ 0.253 µM) | 0.1 µg/mL (≈ 0.253 µM) | 4 mg/kg | 0.05 µg/mL (≈ 0.127 µM) | 0.8 µg/mL (≈ 2.03 µM) | 0.057 | 0.7 mg/kg |
| NC1CCN(c2c(F)cc3c(=O)c(C(=O)O)cn(C4CC4)c3c2F)C1 (centres undefined) | 15 mg/kg | 0.1 µg/mL (≈ 0.286 µM) | 0.029 | 0.013 µg/mL (≈ 0.0372 µM) | 8 mg/kg | 0.013 µg/mL (≈ 0.0372 µM) | 0.2 mg/kg | 2 mg/kg | 0.025 µg/mL (≈ 0.0716 µM) | 0.05 µg/mL (≈ 0.143 µM) | 0.013 µg/mL (≈ 0.0372 µM) | 0.05 µg/mL (≈ 0.143 µM) | 0.05 µg/mL (≈ 0.143 µM) | 0.1 µg/mL (≈ 0.286 µM) | 6 mg/kg | 0.05 µg/mL (≈ 0.143 µM) | 0.1 µg/mL (≈ 0.286 µM) | 0.044 | 0.9 mg/kg |
